Ends that are not written are not given here.

This is an account of results in publication PMC5367579 (International Journal of Nanomedicine, 2017).

The conditions of data set [1]: cited from earlier work.
For data set [2], the system named is INS-1 cells. Briefly: Glucose uptake of INS-1 cells. The format is cell-based. As to conditions: 10 nM SCD/peptides or 210 nM SeNPs/SC, KRBH buffer with 16.7 mM glucose, 20 min.
For data set [3], the system named is db/db mice. Briefly: Chronic 12-week daily administration in db/db mice. It counts as in vivo. Conditions: daily i.p. 12 weeks, 20 nmol/kg (SC 42.1 μg/kg), mean ± SEM, n=8.
The test system of data set [4] is db/db mice. As to the kind of experiment: Acute blood glucose lowering after single intraperitoneal dose in db/db mice. The format is in vivo. Conditions: 20 nmol/kg single intraperitoneal dose. Put shortly: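 Male 10-week-old db/db mice (type 2 diabetic), six groups of eight, with blood glucose measured before treatment. A single intraperitoneal dose of 20 nmol/kg (dosed by peptide content) was given, diluted in sterile normal saline. Blood glucose was read at 0.5 h, then hourly from 1 to 15 h. Controls were saline (same volume), reference peptides at 20 nmol/kg, and peptide-free nanoparticle carrier at 42.1 μg/kg.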

In data set [5] the test system is INS-1 cells. As to the kind of experiment: Insulin receptor beta subunit expression in INS-1 cells. The format is cell-based. As to conditions: 10 nM SCD/peptides or 210 nM SeNPs/SC, 48 h, Western blot IR-β. Background: A western blot detects proteins with antibodies after separation by electrophoresis.

Take “pituitary adenylate cyclase activating peptide [PACAP]”: the “half-life of wild PACAP” value in data set [1] (abstract, comparator for SCD half-life, ref not given) is ~ 5 min.

“HSDAVFTDNYTRLRKQVAAKKYLQSIKNKRY-NH2 (C-terminus assumed) [BAY55-9837]”: the half-life in data set [1] (in vivo) was ~ 5 min. In data set [2], this substance yielded a glucose uptake of 1.44 mM. Further, in data set [3], the CHOL was determined as 2.55 ± 0.25 mmol/L, the Free fatty acid is 1.30±0.19 mEq/L, the HDL-C is 1.46 ± 0.20 mmol/L and the LDL-C was found to be 0.63 ± 0.12 mmol/L. In data set [3], the TG stood at 1.93 ± 0.14 mmol/L, the Water consumption amounted to 27.2 ± 1.90 g/day and the Whole white fat is 15.3 ± 1.28 g. The “hypoglycemic effect” value in data set [4] is given as “momentary hypoglycemic effect within 30 min”. The “insulin receptor expression level vs PBS group” value in data set [5] was 1.25 fold.
